# E coli WT exp – growth inhibitors of E. coli BW25113 wild type; 98,000 tested, 0.15% active; AID 710; growth inhibition, % at 100 µM; OD600 absorbance;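 active = growth inhibition above about 50% at one test dose, limit read from the data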;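 note: growth measured after 20 h incubation at 37 °C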
# PostGolgi ctrl – yeast control strain growth, post-Golgi counter-screen | efflux-deficient yeast background strain, growth absorbance A615, 16 h | inhibition, % at 10 µM | 98,000 tested, 5% active | AID 738
# D1 mod – allosteric modulators of human D1 dopamine receptor | P21728 | HEK293 D1, CRE-luciferase, dopamine EC30 potentiation; actives deviate in either direction | B-score at 10 µM | 58,000 tested, 5.9% active | AID 641;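 active = luminescence count or its row- and column-corrected plate score outside the 99.7% band of the plate's sample wells, on either side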
# Target sequence (P21728 whole entry, looked up): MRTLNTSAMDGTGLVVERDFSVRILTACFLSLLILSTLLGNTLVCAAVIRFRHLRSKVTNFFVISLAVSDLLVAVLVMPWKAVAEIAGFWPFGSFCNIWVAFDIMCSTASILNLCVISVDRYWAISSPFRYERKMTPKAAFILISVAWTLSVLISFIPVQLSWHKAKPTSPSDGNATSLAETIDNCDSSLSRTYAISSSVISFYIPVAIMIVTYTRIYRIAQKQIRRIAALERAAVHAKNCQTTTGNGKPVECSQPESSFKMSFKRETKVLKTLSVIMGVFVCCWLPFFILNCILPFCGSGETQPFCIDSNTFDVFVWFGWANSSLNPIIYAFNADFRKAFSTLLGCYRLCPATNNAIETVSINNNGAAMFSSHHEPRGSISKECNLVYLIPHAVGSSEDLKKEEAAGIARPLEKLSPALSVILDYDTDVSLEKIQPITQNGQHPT
# hDAT+cocaine – human DAT dopamine uptake with cocaine, either direction | 110,000 tested, 1.3% active | AID 449768 | B-score at 10 µM | LLC-PK1 hDAT cells, [14C]-dopamine uptake with cocaine IC80; actives deviate in either direction | Q01959;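 active = Z score or B-score, a plate-position-corrected score, falls beyond the plate's 99.7% confidence bounds, in either direction; inactive = both scores lie inside the 99.7% bounds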;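 note: scored against the spread of the other compound wells on the same plate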
# PostGolgi yeast – growth inhibition of a yeast mutant, post-Golgi transport screen; post-Golgi transport phenotypic cell assay; inhibition, % at 10 µM; 98,000 tested, 0.9% active; AID 739;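 note: yeast cells grown in 1536-well plates; yeast grown about 18 h at 30C before absorbance read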
# tolC growth inh – E. coli tolC mutant growth inhibition; E. coli BW25113 tolC mutant growth, OD615; growth inhibition, % at 10 µM (by protocol); 65,000 tested, 2.2% active; AID 573;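 active = growth inhibition at or above a cutoff equal to the mean over every tested compound plus 3 SD, cut at about 60% in these data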;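 note: growth measured after 20 h incubation at 37 °C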
#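 Test system: E. coli BW25113 ΔtolC::kan bacteria | Medium: Kanamycin-containing LB broth (50 µg/mL) | Dosing: One dose of 10 µM final | Times: 20 h incubation with compound, 37 °C | Detection: Optical density read at 615 nm | Read-out basis: Percent growth inhibition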
# * marks the source's active call; other numbers are inactive results; . = no result given. In the library only some 9.3% were active in any assay of this set; here they are far more common. Cut-off read from the data, not from the text of the source, unless noted: active = inhibition above about 30%; inactive = the rest.
SMILES,E coli WT exp,PostGolgi ctrl,D1 mod,hDAT+cocaine,PostGolgi yeast,tolC growth inh
Cc1noc(C)c1CSc1ccccc1C(=O)Nc1nccs1,-1,5,0.63,-0.11,12,-14
O=C(NC1CCCC1)C(c1ccsc1)N(C(=O)Cc1cccs1)c1ccc(F)cc1 (configuration not stated),-10,3,.,0.6,35*,.
Cc1cccc2cc3c(N)c(C(=O)Nc4ccc(N5CCOCC5)cc4)sc3nc12,-9,41*,.,1.4,-1,.
CCO[C@@H]1OC(C(=O)N2CCOCC2)=C[C@H](c2ccc(C(F)(F)F)cc2)[C@H]1CCCO,.,.,.,0.44,.,.
CC1(c2nnc(-c3ccncc3)o2)CC(c2ccc([N+](=O)[O-])cc2)=NO1 (configuration not stated),.,.,.,-0.92,.,.
O=C(NCSc1ccnc(SCNC(=O)c2ccc(F)cc2)n1)c1ccc(F)cc1,0,-1,.,0.32,-6,.
Cc1cc(C)n2nc(Nc3ccccc3)cc2n1,11,9,0.43,1.4,22,-5
Cc1cc2ccccc2c(=O)n1CC(=O)NCC(=O)N(C)Cc1ccccc1,4,-1,.,-7.8*,19,-8
Cc1ccc(SCCNC(=O)c2ccc(C)c(S(=O)(=O)Nc3cccc(C)c3)c2)cc1,-7,25,.,0.22,-10,.
Cc1ccc(Cl)cc1N1CCN(C(CC(C)C)c2nnnn2CC2CCCO2)CC1 (configuration not stated),0,6,-0.022,0.49,-3,-2
O=C(O)c1cc(Cl)c2ccccc2c1O,13,9,-0.019,-0.014,11,66*
CCN(CC(=O)Nc1ccccc1C(=O)OC)S(=O)(=O)c1ccc(OC)cc1,2,40*,0.11,0.43,-6,9
Cc1ccc(-c2ccc(=O)n(CC(=O)N3CCN(c4cc(Cl)ccc4C)CC3)n2)cc1,-3,47*,.,0.47,17,.
CC(C)OC(=O)CCc1nc2ccccc2[nH]c1=O,2,2,0.51,2.1*,-1,-1
COc1ccc(-c2nc(-c3cccc(C)c3)nc(N3CCN(C)CC3)c2C#N)cc1,-5,23,.,-0.59,-3,.
O=C(Nc1ccc(Cl)cn1)c1ccc2ccccc2n1,-10,9,.,0.064,-1,.
CCC1=C(OC(=O)N(CC)CC)N2C(=O)OC(=NCc3ccccc3)[C@]2(C)[C@H]2C1=CC[C@H]1C(=O)N(c3ccccc3)C(=O)[C@H]12,.,.,.,1.8*,.,.
C/C(CC1CC2=C(CC1(C)C)C(C)(C)CCC2)=N\NC(N)=S (configuration not stated),-1,80*,.,-0.00031,104*,.
O=C(C1=C[C@H](c2csc3ccccc23)C[C@H](OCCCCO)O1)N1CCN(Cc2ccc3c(c2)OCO3)CC1,.,.,.,2.6*,.,.
CCc1nnc(NC(=O)Cn2nc(-c3ccccc3OC)ccc2=O)s1,-2,-1,-0.8,-0.65,1,-7
Cc1ccc(S(=O)(=O)Cc2ccc(C(=O)NCc3ccc4c(c3)OCO4)o2)cc1,4,34*,-0.86,0.45,-6,-5
NC(=O)CC(NC(=O)Cc1ccc(Br)cc1)c1ccc(NCc2ccc(F)cc2)c([N+](=O)[O-])c1 (configuration not stated),.,.,.,-0.12,.,.
CCN1CCN(c2cc(C)c3cc(NC(=O)c4ccc(Br)o4)ccc3n2)CC1,16,0,-2.5*,0.62,0,-3
COc1ccc(-c2cc(-c3ccccc3)c(C#N)c(S(C)=O)n2)cc1 (configuration not stated),-19,18,.,0.31,-2,.
CC(C)=CC(=O)Nc1ccc(Br)cc1,8,2,-1.9,0.69,2,18
SMILES,E coli WT exp,PostGolgi ctrl,D1 mod,hDAT+cocaine,PostGolgi yeast,tolC growth inh
O=C(Nc1ccccc1N1CCCC1)c1ccco1,5,19,0.34,-1.6,11,-11
Nc1c(N=Nc2cccc(Cl)c2)c(=O)[nH]n1-c1ccccc1,-8,10,.,-0.15,-16,.
CCN(CC)CC#CCC(C)(c1ccccc1)c1ccccc1,10,6,.,-1.2,-2,.
Cn1nnnc1SCc1nnc(-c2ccccc2Br)o1,1,-1,.,0.42,-2,.
C=CCn1c(COc2ccccc2F)nnc1SCC(=O)Nc1cc2oc3ccccc3c2cc1OC,-18,15,.,1.2,2,.
COc1ccc(C(=O)NN(C)c2nc(-c3ccccc3)nnc2C(F)(F)F)cc1,-5,35*,.,.,2,.
COc1cccc(C(=O)Nc2nc(-c3ccc(S(=O)(=O)N4CCOCC4)cc3)cs2)c1,-11,3,-3.3*,0.68,16,29
CCOC(=O)c1[nH]c(C)c(C(=O)NC)c1C,3,2,-0.45,-0.3,2,-12
CN(C)CCNC(=O)COc1cccc(Cl)c1,3,0,0.3,-0.16,-9,-4
CC(C)N(Cc1nc(-c2ccccc2)no1)C(=O)CN(C)S(=O)(=O)c1ccc(Br)cc1,-8,62*,.,0.47,10,.
Cc1nc(N2CCC(C)CC2)c2nnn(Cc3ccccc3)c2n1,.,.,.,3.1*,.,.
Cc1onc(-c2ccccc2)c1C(=O)OCC(=O)c1ccccc1,1,12,-1.9,0.068,2,71*
Cc1nn(Cc2ccc(C(=O)Nc3nc4c(C)cccc4s3)o2)c(C)c1Br,-10,35*,.,1.8,32*,.
Cn1c(N/N=C/c2cccs2)cc(=O)n(C)c1=O,-3,35*,.,.,1,.
CCn1c(SCC(=O)NCC(=O)Nc2ccc(F)cc2)nnc1-c1ccncc1,-2,35*,.,-1.2,-2,.
O=C(O)C(Cc1ccccc1)N1C(=O)/C(=C/c2cccc3ccccc23)SC1=S (configuration not stated),12,7,.,-2.7*,-2,.
O=C(O)c1cnn(-c2ccccc2)c1-c1ccccc1,3,15,.,-0.14,19,.
COC(/C=C/Nc1ccc(OC)cc1)=C(C#N)C#N,1,31*,.,-1.3,0,.
CC(C)Cn1c(=O)c(C(=O)NCc2ccccn2)c(O)c2ccccc21,13,31*,1.9,0.037,-5,-3
Cc1ccc(C(=O)/C=C/Nc2cccc(O)c2)cc1,1,11,-2.8*,0.18,1,12
CCOC(=O)N1CCN(S(=O)(=O)c2cc(Cl)c(OC)cc2Cl)CC1,.,.,0.94,1.6*,.,27
CCOC(=O)c1cnn(-c2ccccc2)c1-n1cccc1C(=O)C(=O)Nc1ccccc1,-32,31*,.,0.38,2,.

# From PubChem
